Format in all cases: cell-based, human
For one test, the system named is HaCaT. The test is described as follows: MTT cell viability/proliferation assay, HaCaT. As to conditions: read-out: HaCaT IC50. The method in brief:
(§1)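 Human lines grown at 37 °C, 5% CO2 with 10% FBS: U-118 MG in DMEM; T98G and HaCaT in EMEM. Seeded 1 × 10⁴ cells/well, left 24 h, then exposed 48 h to test compound at 7.81–1000 μg mL⁻¹ (eight twofold steps). MTT added at 0.5 mg mL⁻¹ final for 2 h. Formazan dissolved in DMSO, read at 492 nm against 690 nm reference. IC50 is the mean of ≥3 independent experiments.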

A further test relates to T98G. The experiment in a line: MTT cell viability/proliferation assay, T98G. As to conditions: read-out: T98G IC50. The essentials:
as §1

The test system of another test is U-118 MG. The test is described as follows: MTT cell viability/proliferation assay, U-118 MG. As to conditions: read-out: U-118 MG IC50. The method in brief:
as §1

A further test has as its system T98G cells. The test is described as follows: Colony formation. As to conditions: for clonogenic survival compared to control cells: 20 μM; for reduction of cancer cell clonogenic potential: 50 μM. The method in brief: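 T98G cells seeded at 500 per well and allowed to adhere 24 h. Exposed to test compound at 2–100 μM in triplicate; after 24 h switched to compound-free medium, 7 days total. Colonies (≥50 cells) methanol-fixed, stained with 1% gentian violet and counted by light microscopy.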

[1] abbreviates: MTT, 48 hours, glioblastoma multiforme cell line.

Like-named read-outs stand apart in the source and are kept apart here.

A word on the IC50: it is the concentration that inhibits the measured activity by half. For the compound `CCOP(=O)(OCC)C(Cc1c(F)c(F)c(F)c(F)c1F)Nc1ccccc1` (stereo not shown) [Compound 1a, Diethyl (2-(perfluorophenyl)-1-(phenylamino)ethyl)phosphonate], the half-inhibitory concentration (IC50) in the test on HaCaT (Homo sapiens, HaCaT, 48 h) is 56.8 ± 7.4 µM; with T98G (Homo sapiens, T98G, 48 h), 40.4 ± 6.2 µM; in the test with U-118 MG (Homo sapiens, U-118-MG, 48 h), 60.7 ± 8.9 µM.
Taken in the same sequence, the figures for `O=c1[nH]c(=O)n([C@H]2C[C@H](O)[C@@H](CO)O2)cc1F` [Compound 5-FdU, 5-fluoro-2′-deoxyuridine, reference compound] were 4.42 ± 1.1 µM, 5.57 ± 0.9 µM and 23.4 ± 1.6 µM.
As to `CCOP(=O)(OCC)C(Cc1c(F)c(F)c(Oc2ccc(Cl)cc2)c(F)c1F)Nc1ccccc1` (stereo not shown) [Compound 2r, Diethyl (2-(4-(4-chlorophenoxy)-2,3,5,6-tetrafluorophenyl)-1-(phenylamino)ethyl)phosphonate], the 50% inhibitory concentration (IC50) in the test with HaCaT (Homo sapiens, HaCaT, 48 h) worked out at 48.4 ± 7.4 µM; in the test on T98G (Homo sapiens, T98G, 48 h), 70.3 ± 8.3 µM; in the test with U-118 MG (Homo sapiens, U-118-MG, 48 h), 79.2 ± 6.4 µM.
Take `CCOP(=O)(OCC)C(Cc1c(F)c(F)c(SCC(NC(C)=O)C(=O)OC)c(F)c1F)Nc1ccccc1` (stereo not shown) [Compound 2j, Methyl 2-acetamido-3-((4-(2-(diethoxyphosphoryl)-2-(phenylamino)ethyl)-2,3,5,6-tetrafluorophenyl)thio)propanoate]: the IC50 is over 100 µM in the test with HaCaT (Homo sapiens, HaCaT, 48 h); 82.7 ± 15.7 µM in the test with T98G (Homo sapiens, T98G, 48 h); over 100 µM in the test on U-118 MG (Homo sapiens, U-118-MG, 48 h).
Consider `CCOP(=O)(OCC)C(Cc1c(F)c(F)c(Sc2cccc(N)c2)c(F)c1F)Nc1ccccc1` (stereo not shown) [Compound 2f, Diethyl (2-(4-((3-aminophenyl)thio)-2,3,5,6-tetrafluorophenyl)-1-(phenylamino)ethyl)phosphonate], for which the half-inhibitory concentration (IC50) amounted to 18.2 ± 3.4 µM in the test with HaCaT (Homo sapiens, HaCaT, 48 h); 25.5 ± 1.9 µM in the test on T98G (Homo sapiens, T98G, 48 h); 28.1 ± 3.6 µM in the test with U-118 MG (Homo sapiens, U-118-MG, 48 h). Besides, the “clonogenic survival compared to control cells” value in the test with T98G cells came out at 10%. In addition, the “reduction of cancer cell clonogenic potential” value with T98G cells is reported as 98%.
For `CCOP(=O)(OCC)C(Cc1c(F)c(F)c(Sc2cccc(OC)c2)c(F)c1F)Nc1ccccc1` (stereo not shown) [Compound 2e, Diethyl (1-(phenylamino)-2-(2,3,5,6-tetrafluoro-4-((3-methoxyphenyl)thio)phenyl)ethyl)phosphonate], the 50% inhibitory concentration (IC50) was 10.1 ± 2.2 µM with HaCaT (Homo sapiens, HaCaT, 48 h); 20.4 ± 3.1 µM in the test with T98G (Homo sapiens, T98G, 48 h); 21.4 ± 2.7 µM in the test on U-118 MG (Homo sapiens, U-118-MG, 48 h). Also, in the test with T98G cells, the “clonogenic survival compared to control cells” value was determined as 30%. In the test on T98G cells, the “reduction of cancer cell clonogenic potential” value stood at 85%.
Turning to “Diethyl (1-(phenylamino)-2-(2,3,5,6-tetrafluoro-4-(m-tolylthio)phenyl)ethyl)phosphonate [Compound 2b]”, the IC50 in the test on HaCaT (MTT, 48 hours, referential healthy cells) was 26.5 ± 4.7 µM; with T98G (setting [1]) it was 14.5 ± 3.3 µM; in the test on U-118 MG (setting [1]), 37.9 ± 2.5 µM.
